Measured values of several laboratories.
XDH: Xanthine dehydrogenase/oxidase (XDH, Bos taurus, UniProt P80457)
STAT5B SH2: Signal transducer and activator of transcription 5B, SH2 (STAT5B, Homo sapiens, UniProt P51692)
SIRT1: NAD-dependent protein deacetylase sirtuin-1 (SIRT1, Homo sapiens, UniProt Q96EB6)
SPHK2: Sphingosine kinase 2 (SPHK2, Homo sapiens, UniProt Q9NRA0)
SLC7A5: Large neutral amino acids transporter small subunit 1 (SLC7A5, Homo sapiens, UniProt Q01650)

| SMILES | target | test | setting | inhibition [%] |
| --- | --- | --- | --- | --- |
| O=C(CO)c1ccc(O)c(O)c1 | XDH | enzyme activity, inhibitor, absorbance | 200 µg/mL | 43.3 |
| CC(C)(C)C(=O)OCOP(=O)(Cc1ccccc1CP(=O)(OCOC(=O)C(C)(C)C)OCOC(=O)C(C)(C)C)OCOC(=O)C(C)(C)C | STAT5B SH2 | ligand displacement, FP | 100 µM | -1 |
| O=C1CC(CCc2ccccc2)Oc2c(Br)cc(Cl)cc21 (stereo not drawn) | SIRT1 | enzyme activity, inhibitor, fluorescence | 200 µM | 6.9 |
| CCCCCCCCNC(=S)NCCCC[C@H](NS(C)(=O)=O)C(=O)N[C@H](C)C(=O)N[C@@H](CCCNC(=N)N)C(N)=O | SIRT1 | enzyme activity, inhibitor | 10 µM | 71 |
| O=C(COc1ccc2cc(C(=O)Nc3ccccc3)ccc2c1)NCc1ccc(O)c(O)c1 | STAT5B SH2 | ligand displacement, FP | 100 µM | -2 |
| COc1ccc(CCc2ccc(-c3noc([C@@H]4CCCN4C(=N)N)n3)cc2C(F)(F)F)cc1 | SPHK2 | enzyme activity, inhibitor, radiometric | 0.3 µM | 45 |
| O=C(O)c1ccc(O)c(O)c1 | XDH | enzyme activity, inhibitor, absorbance | 200 µg/mL | 20.8 |
| NC(CCOC(=O)c1ccccc1)C(=O)O (stereo not drawn) | SLC7A5 | transporter uptake, inhibitor, radiometric | 200 µM | 11 |
| O=C(NC1CCC1)[C@H](Cc1c[nH]c2ccccc12)NC(=O)[C@H](CCCCNC(=S)NCCc1nnn[nH]1)NS(=O)(=O)c1cccc(F)c1 | SIRT1 | enzyme activity, inhibitor | 1 µM | 7 |
| CCCCCCCCCCCCNC(=S)NCCCC[C@H](NC(=O)OCc1ccccc1)C(=O)N[C@@H](CCCCN)C(=O)N[C@@H](CCCNC(=N)N)C(N)=O | SIRT1 | enzyme activity, inhibitor | 1 µM | 25 |
| N[C@@H](CO)C(=O)O | SLC7A5 | transporter uptake, inhibitor, radiometric | 200 µM | -1 |
| O=C(CSc1nc2nccnc2c(=O)n1CCc1ccccc1)Nc1nccs1 | SPHK2 | enzyme activity, inhibitor | 10 µM | 0 |
| OCCc1ccc(O)c(O)c1 | XDH | enzyme activity, inhibitor, absorbance | 100 µg/mL | 7.3 |
| CCCCCC1CC(=O)c2cc(Cl)ccc2O1 (stereo not drawn) | SIRT1 | enzyme activity, inhibitor, fluorescence | 200 µM | 2.7 |
| O=Cc1c[nH]c2ccccc12 | XDH | enzyme activity, inhibitor, absorbance | 200 µg/mL | 13.1 |
| N=C(N)N1CCC[C@H]1c1nc(-c2ccc(CCC3CCCC3)c(C(F)(F)F)c2)no1 | SPHK2 | enzyme activity, inhibitor, radiometric | 0.3 µM | 25 |
| C[C@@H](NC(=O)[C@H](CCCCNC(=O)C(F)(F)F)NS(C)(=O)=O)C(=O)N[C@@H](CCCNC(=N)N)C(N)=O | SIRT1 | enzyme activity, inhibitor | 100 µM | 14 |
| CCCCCCCC1CC(=O)c2cc(Cl)cc(Br)c2O1 (stereo not drawn) | SIRT1 | enzyme activity, inhibitor, fluorescence | 200 µM | 7.5 |
| CN(C)C1CCN(CC#Cc2nn(C3CCCC3)c3nc(NCc4ccccc4)ncc23)C1 (stereo not drawn) | Protein kinase C theta type (PRKCQ, Homo sapiens, UniProt Q04759) | enzyme activity, inhibitor, FRET | 10 µM | 13 |
| O=C(Nc1ccc(S(=O)(=O)N2CCC(Cl)CC2)cc1)c1ccc([N+](=O)[O-])o1 | Alpha-1B adrenergic receptor (Adra1b, Rattus norvegicus, UniProt P15823) | ligand displacement, radioligand | 10 µM | 13 |
| COc1cc(-c2cc(-c3ccc(N4CCNCC4)cc3)cnc2N)cc(OC)c1OC | Platelet-derived growth factor receptor alpha (PDGFRA, Homo sapiens, UniProt P16234, D842V) | enzyme activity, inhibitor | 1 µM | 90 |
| CCCCCCCCCCCCNC(=S)NCCCC[C@H](NC(=O)OCc1ccccc1)C(=O)N[C@@H](Cc1c[nH]c2ccccc12)C(=O)N[C@@H](CC(N)=O)C(N)=O | SIRT1 | enzyme activity, inhibitor | 10 µM | 29 |
| NC(CCCNC(=O)c1ccccc1)C(=O)O (stereo not drawn) | SLC7A5 | transporter uptake, inhibitor, radiometric | 200 µM | 54 |
| CCCCNC(=S)NCCCC[C@H](NS(=O)(=O)c1cccc(F)c1)C(=O)N[C@@H](Cc1c[nH]c2ccccc12)C(=O)NC1CCC1 | SIRT1 | enzyme activity, inhibitor | 1 µM | > 95 |

| SMILES | target | test | setting | inhibition [%] |
| --- | --- | --- | --- | --- |
| CC(C)(C)c1ccc(CCc2ccc(-c3noc([C@@H]4CCCN4C(=N)N)n3)cc2C(F)(F)F)cc1 | SPHK2 | enzyme activity, inhibitor, radiometric | 0.3 µM | 71 |
| CCCCCC1CC(O)c2cc(Cl)cc(Br)c2O1 (stereo not drawn) | SIRT1 | enzyme activity, inhibitor, fluorescence | 200 µM | -5.5 |
| CCCCCCCCCCCCNC(=O)NCCCC[C@H](NS(C)(=O)=O)C(=O)N[C@H](C)C(=O)N[C@@H](CCCNC(=N)N)C(N)=O | SIRT1 | enzyme activity, inhibitor | 10 µM | 38 |
| CCCCCC=CCOc1ccc(-c2noc([C@@H]3CCCN3C(=N)N)n2)cc1C(F)(F)F (mixture of isomers) | SPHK2 | enzyme activity, inhibitor, radiometric | 0.3 µM | 40 |
| O=C(O)c1ccc(O)cc1 | XDH | enzyme activity, inhibitor, absorbance | 100 µg/mL | 14.7 |
| CC(C)CCn1c(SCC(=O)Nc2ccccc2C(F)(F)F)nc2nccnc2c1=O | Phosphatidylinositol 4-kinase beta (PI4KB, Homo sapiens, UniProt Q9UBF8) | enzyme activity, inhibitor | 10 µM | < 20 |
| CCCC(=S)NCCCC[C@H](NS(C)(=O)=O)C(=O)N[C@H](C)C(=O)N[C@@H](CCCNC(=N)N)C(N)=O | SIRT1 | enzyme activity, inhibitor | 10 µM | 14 |
| O=C1C=C(c2ccc(O)c(O)c2)CO1 | XDH | enzyme activity, inhibitor, absorbance | 100 µg/mL | 17.2 |
| CCCCCC1CC(=O)c2cc(Cl)cc(Br)c2O1 (stereo not drawn) | SIRT1 | enzyme activity, inhibitor, fluorescence | 200 µM | 6.2 |
| [H]/N=C(\N)N1CCC[C@H]1c1nc(-c2ccc(OCCC=Cc3ccc(C(F)(F)F)cc3)c(C(F)(F)F)c2)no1 | SPHK2 | enzyme activity, inhibitor, radiometric | 0.3 µM | 68 |
| CCCCCCCCCCCCNC(=S)NCCCC[C@H](NC(=O)OCc1ccccc1)C(=O)N[C@@H](Cc1c[nH]c2ccccc12)C(=O)N[C@@H](CCCCNC(=N)N)C(N)=O | SIRT1 | enzyme activity, inhibitor | 1 µM | 76 |
| [H]/N=C(\N)N1CCC[C@H]1c1nc(-c2ccc(OCC=CCCCC)c(C(F)(F)F)c2)no1 | SPHK2 | enzyme activity, inhibitor, radiometric | 0.3 µM | 48 |
| O=C(CSc1nc2nccnc2c(=O)n1CCc1ccccc1)Nc1ccccc1 | SPHK2 | enzyme activity, inhibitor | 10 µM | < 20 |
| NC(CCNC(=O)c1ccccc1)C(=O)O (stereo not drawn) | SLC7A5 | transporter uptake, inhibitor, radiometric | 200 µM | 8.6 |
| OCCc1ccc(O)cc1 | XDH | enzyme activity, inhibitor, absorbance | 200 µg/mL | 21.2 |
| [H]/N=C(\N)N1CCC[C@H]1c1nc(-c2ccc(OCC=Cc3ccccc3C(F)(F)F)c(C(F)(F)F)c2)no1 | SPHK2 | enzyme activity, inhibitor, radiometric | 0.3 µM | 0 |
| Cn1c(CNC(=S)NCCCC[C@H](NS(=O)(=O)c2cccc(F)c2)C(=O)N[C@@H](Cc2c[nH]c3ccccc23)C(=O)NC2CCC2)n[nH]c1=S | SIRT1 | enzyme activity, inhibitor | 30 µM | 89 |
| O=Cc1ccc(O)cc1 | XDH | enzyme activity, inhibitor, absorbance | 200 µg/mL | 6.5 |
| CCCCCC1CC(=O)c2cc([N+](=O)[O-])ccc2O1 (stereo not drawn) | SIRT1 | enzyme activity, inhibitor, fluorescence | 200 µM | 4.7 |
| CCOCCOCCOCCNC(=S)NCCCC[C@H](NS(C)(=O)=O)C(=O)N[C@H](C)C(=O)N[C@@H](CCCNC(=N)N)C(N)=O | SIRT1 | enzyme activity, inhibitor | 100 µM | 16 |
| CCCCCC1CC(=O)c2cccc(Br)c2O1 (stereo not drawn) | SIRT1 | enzyme activity, inhibitor, fluorescence | 200 µM | 7.1 |
| N[C@@H](Cc1cccc(OC(=O)c2ccccc2)c1)C(=O)O | SLC7A5 | transporter uptake, inhibitor, radiometric | 200 µM | 100 |
| CCCCCC1CC(=O)c2cc(F)cc(F)c2O1 (stereo not drawn) | SIRT1 | enzyme activity, inhibitor, fluorescence | 200 µM | 0.4 |
| CCc1ccc(CCc2ccc(-c3noc([C@@H]4CCCN4C(=N)N)n3)cc2C(F)(F)F)cc1 | SPHK2 | enzyme activity, inhibitor, radiometric | 0.3 µM | 63 |
